Lmaj promast – reduces viability of Leishmania major promastigotes; resazurin fluorescence viability; AID 1063; 200,000 tested, 9% active; inhibition, % at 10 µM; in the data active = inhibition above about 50%;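 also: promastigotes grown with compound for 44 hours at 28 °C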
Beta apoptosis – beta cell apoptosis inhibition; protection from apoptosis, % (test concentration not listed); INS-1E cytokine-induced death, ATP luminescence, 48 h; percent of positive-control rescue, neutral wells zero; 300,000 tested, 0.8% active; AID 435005;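 active = Every replicate reaches about 75%, or at least half do and their mean reaches it too, limit read from the data; inconclusive = At least half of replicates reach the limit but their mean does not; inactive = Under half of replicates reach the limit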;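 also: higher means more ATP so stronger rescue from cytokine killing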
Mdm2 MdmX PPI – inhibitors of human Mdm2/MdmX interaction. SaOS-2 split-luciferase Mdm2/MdmX complementation, luminescence. inhibition, % at 8 µM. 330,000 tested, 3% active;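 active = inhibition of at least 50% at 8 µM in the primary screen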
SKKanGAS inh – inhibitors of SKKanGAS S. pyogenes growth in kanamycin (SK-promoter or general growth effect); BacTiter-Glo, 6 h; inhibition, % at 7.5 µM; 300,000 tested, 1.3% active; AID 1662;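 active = mean replicate score, as percent of positive control median, at least 50; inconclusive = mean below 50 but one replicate at or above 50; inactive = mean and every replicate below 50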;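 also: strain carries kanamycin resistance gene driven by streptokinase promoter and grows in 40 µg/ml kanamycin; loss of luminescence reflects streptokinase promoter inhibition or plain growth inhibition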
T cruzi repl – T. cruzi replication inhibition; inhibition, % (test concentration not listed); 300,000 tested, 1.4% active; T. cruzi beta-gal in NIH3T3, luminescence, 90 h;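 active = mean inhibition across valid replicates above about 55%, limit read from the data; inconclusive = mean below that limit but half or more replicates reach it; inactive = mean below it, under half of replicates reach it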;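 also: signal also drops with host cell toxicity which is not excluded here; higher percent means less beta-gal luminescence so fewer parasites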
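Material: NIH/3T3 host cells with β-galactosidase reporter T. cruzi; Input: 5,000 host fibroblasts per well; Medium: DMEM, 2% fetal bovine serum; Compound: 50 nL DMSO compound solution per well; Schedule: 3 h host attachment, then at least 90 h co-culture; Detection: luminescent β-galactosidase signal after 60 min lysis.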
CSC inhib – cancer stem cell inhibition | 300,000 tested, 1.1% active | inhibition, % at 7.5 µM | cancer stem cell-like cells viability, luminescence | AID 2717; in the data active = inhibition above about 75%; inconclusive = no clear call, values can overlap the other calls; tested in HMLE shEcad cells
Of the large screens only hits and unclear results are named; the others gave an inactive call. An excerpt weighted towards active compounds, which were near 9.4% of everything screened.

COCCNCCCCOc1c(Cl)cc(C)cc1Br	Lmaj promast 98
O=C(COC(=O)c1cn(-c2ccccc2)nc1-c1ccccc1)c1cccc([N+](=O)[O-])c1	Beta apoptosis 102.2
CCOc1cc(CNC2CCCC2)c(Cl)cc1OCC(=O)Nc1ccccc1	Lmaj promast 89 (no result: CSC inhib)
CCN(CC(=O)Nc1ccc([N+](=O)[O-])cc1OC)CC(=O)NC(C)(C)C	Lmaj promast 71
Cc1nc2ccc(NC(=O)Cc3cccc(F)c3)cc2s1	Lmaj promast 62
CCOC(=O)C1(Cc2cccc(F)c2)CCN(Cc2ccon2)CC1	none
Cc1[nH][nH]c(=O)c1C(c1ccc(-c2cccc(C(=O)O)c2)o1)c1c(C)[nH][nH]c1=O	none
O=C(Nc1ccccc1C(=O)O)c1cc(S(=O)(=O)N2CCOCC2)c(Br)s1	none (no result: Lmaj promast)
O=C(OCC(=O)N1CCN(Cc2ccccc2)CC1)c1ccc(Cl)cc1	Lmaj promast 57
CCNc1nc(NCC)nc(N/N=C/c2ccc([N+](=O)[O-])o2)n1	Lmaj promast 98
C=CCn1c(=O)/c(=C/c2ccc(Cl)cc2)s/c1=C(/C#N)c1nnc2n1CCCCC2	Lmaj promast 94
CC1=CC(=O)c2c(O)ccc(O)c2C1=O	Lmaj promast 97.6 (no result: Mdm2 MdmX PPI, SKKanGAS inh, T cruzi repl)
COc1cccc2sc(NC(=O)c3ccc(S(=O)(=O)N4CCOCC4)cc3)nc12	Lmaj promast 51
CCCc1nc2c(C)cc(C)cc2c(N)c1CC	Lmaj promast 98
COc1ccc(C/C(N)=N/OC(=O)C(c2ccccc2)c2ccccc2)cc1OC	Lmaj promast 65
O=C(NC1CCN(Cc2ccccc2)CC1)C1COc2ccccc2O1 (stereo not given)	Lmaj promast 92
CCN1CCN(c2cc(C)c3cc(NC(=O)c4ccc(OC)c(OC)c4)ccc3n2)CC1	Lmaj promast 55.2
COc1ccc(Nc2cc(C(=O)N3CCc4ccccc4C3)c3ccccc3n2)c(OC)c1	Lmaj promast 56
Brc1ccccc1OCCCCCN1CCOCC1	Lmaj promast 93
CCN(CC(=O)Nc1c(F)cccc1F)C(=O)c1cc([N+](=O)[O-])ccc1N1CCCCC1	none (no result: Lmaj promast, Beta apoptosis)
CCOC(=O)C1CCCN(C(=O)c2csc(-c3ccc4c(c3)CCO4)n2)C1 (stereo not given)	none (no result: Lmaj promast)
COc1ccc(CN(C)C2CCN(C)CC2)cc1OC	none (no result: Lmaj promast)
N#C/C(=C(/O)CCl)c1nc2ccccc2[nH]1	CSC inhib 79
C#CCOCCOCCOCCNc1nc(N2CCN(C(=O)CCCCCCCCCCNC(=O)[C@H](CCCCN)n3cc(CCO)nn3)CC2)nc(N2CCN(C(=O)CCCCCCCCCCNC(=O)[C@H](CCCCN)n3cc(C[C@@H](C)CC)nn3)CC2)n1	Beta apoptosis 83, CSC inhib 95 (no result: Lmaj promast, SKKanGAS inh, T cruzi repl)
Nc1ccc(C(=O)N/N=C2\CCCc3c2[nH]c2ccccc32)cc1	none
Cc1cccc(C(=O)Oc2ccc(/C=N/NC(=O)Cc3ccc([N+](=O)[O-])cc3)cc2)c1	Lmaj promast 50
COC(=O)c1ccc(NC(=O)C(=O)N2CCN(C(=S)Nc3cccc(OC)c3)CC2)cc1	Lmaj promast 72
O=c1[nH]cc(S(=O)(=O)N2CCCc3ccccc32)c(=O)[nH]1	none (no result: Lmaj promast)
COc1cccc(C(=O)C2CCCN(Cc3cccc(OCCO)c3)C2)c1 (stereo not given)	none (no result: Lmaj promast)
Cc1ccccc1-n1c(SCC(=O)N2CCN(c3ccccc3)CC2)nnc1-c1ccncc1	Lmaj promast 62
CC1CCN(C(=O)N[C@@H](Cc2ccccc2)C(=O)O)CC1	none
O=[N+]([O-])c1nn(-c2ccc3c(c2)OCCO3)n(O)c1=NC1CCN(Cc2ccccc2)CC1	Lmaj promast 76, T cruzi repl 62
CCCCC(=O)O[C@H]1CC[C@H]2[C@@H]3CCc4cc(O)ccc4[C@H]3CC[C@]12C	SKKanGAS inh 89
CN1/C(=C\P(=O)(N(C)C)N(C)C)C(C)(C)c2ccccc21	Lmaj promast 99, Beta apoptosis 87, T cruzi repl 62
COc1cccc(CN(C)C(=O)c2cc(S(=O)(=O)NC3CCCCC3)ccc2C)c1OC	none (no result: Lmaj promast, SKKanGAS inh, T cruzi repl)
Cc1cccc(N=Nc2c(C)nn(-c3ccccc3)c2N)c1C	SKKanGAS inh 57
CC(=O)Nc1nc2c(s1)CCc1ccccc1-2	none (no result: Lmaj promast)

Screening results (PubChem BioAssay)
